For test [1], the system named is CCRF-CEM. Put plainly: Compound is tested for the inhibition of growth of human lymphoblastic leukemia cells (CEM). The format is functional. As to conditions: read-out: ID50 (the source's name). In short, it runs like this: (§1)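 CEM human lymphoblastic and L1210 murine leukemia cells were grown in culture with drug for 48 h, at concentrations up to 10 μM. The read-out was growth inhibition, given as ID50 or, where ID50 was not reached, as percent inhibition at 10 μM. Values are averages of triplicate experiments.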

Test [2] has as its target Dihydrofolate reductase (Lactobacillus casei) (UniProt P00381). Put plainly: Compound is evaluated for binding to Lactobacillus casei dihydrofolate reductase using kinetic assay. The settings on record: Lacticaseibacillus casei.
In test [3] the test system is L1210. Put plainly: Compound is evaluated for activity against L1210 leukemia in mice, at dose 160 mg/kg. The format is functional, Mus musculus. In short, it runs like this: (§2)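 B6D2F1 mice were inoculated ip with 10^5 L1210 cells on day 0. Test agents were given ip on days 1, 4 and 7 in 10% Tween 80 or a 1:1:8 emulphor-ethanol-water suspension; MTX was given ip as the disodium salt in water. Groups were mostly five mice. Read-out was median survival of treated vs control mice (days) and % increase in life span.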

In test [4] the test system is L1210. Put plainly: Compound is evaluated for activity against L1210 leukemia in mice, at dose 80 mg/kg. The format is functional, Mus musculus. Put shortly: as §2
In test [5] the test system is L1210. Put plainly: Compound is tested for the inhibition of growth of murine leukemia cells (L1210). The format is functional. As to conditions: Mus musculus, read-out: ID50 (the source's name). Put shortly:
as §1

Test [6] relates to L1210. Put plainly: Compound is evaluated for increase in life span against L1210 leukemia in mice, at dose 160 mg/kg. It is filed as functional. As to conditions: Mus musculus. In short, it runs like this:
(§3)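 B6D2F1 mice were inoculated ip with 10⁵ L1210 cells on day 0. Drug was given ip on days 1, 4 and 7 (q3d) as a suspension in 10% Tween 80 or 1:1:8 emulphor–ethanol–water, or as the disodium salt in water. The read-out was median survival of treated versus control mice (T/C, days), expressed as % increase in life span.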

The test system of test [7] is L1210. Put plainly: Compound is evaluated for increase in life span against L1210 leukemia in mice, at dose 80 mg/kg. The format is functional. The settings on record: Mus musculus. In short, it runs like this: as §3
The subject of test [8] is Mus musculus. Put plainly: Compound is evaluated for activity against L1210 leukemia in mice, at dose 80 mg/kg expressed as T/C=11/9. The format is functional. In short, it runs like this:
as §2

Test [9] concerns Mus musculus. Put plainly: Compound is evaluated for activity against L1210 leukemia in mice, at dose 160 mg/kg expressed as T/C=13/9. It is filed as functional. In short, it runs like this: as §2
Test [10] deals with T1, Dihydrofolate reductase (Mus musculus) (UniProt P00375).
T1 sequence (whole entry): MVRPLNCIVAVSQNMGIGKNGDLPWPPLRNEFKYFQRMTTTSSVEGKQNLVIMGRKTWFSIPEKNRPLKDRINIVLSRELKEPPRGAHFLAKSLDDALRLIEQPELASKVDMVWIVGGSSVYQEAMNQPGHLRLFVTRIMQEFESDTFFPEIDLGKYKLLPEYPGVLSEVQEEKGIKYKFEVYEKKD
Put plainly: Compound is evaluated for binding to L1210 mouse leukemia cells dihydrofolate reductase using ligand-binding assay.

A value given as a limit tells only on which side of the number the result lay.

Dihydrofolate reductase (Lactobacillus casei), sequence (P00381 whole entry): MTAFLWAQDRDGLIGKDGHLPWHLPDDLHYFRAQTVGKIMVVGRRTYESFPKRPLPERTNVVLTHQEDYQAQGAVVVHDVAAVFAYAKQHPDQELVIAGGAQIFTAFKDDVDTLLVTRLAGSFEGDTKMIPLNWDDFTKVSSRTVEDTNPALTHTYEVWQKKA

Broadly, the ILS is the gain in survival time of treated over control animals, in per cent. A lower ILS goes with a small benefit in survival. As to `CN(Cc1cnc2nc(N)nc(N)c2n1)c1ccc(C(=O)NC(CCC(=O)NCc2ccc(Cl)cc2)C(=O)NCc2ccc(Cl)cc2)cc1` (stereo not given), the IC50 in [1] is more than 10000 nM; in [5], 6600 nM. For the same compound, the ID50 was 2300 nM in test [2] and 180 nM in test [10]. The MTX equivalent came to 130 mg/kg in test [3] and 65 mg/kg in test [4]. The compound further came in with an ILS at 160 mg/kg in [6] of 44%. Also, in [7], the ILS at 80 mg/kg amounted to 22%. In addition, the “Median T/C” value in test [8] was 11 days; in [9] it was 13 days.
